Lipid droplet – hepatic lipid droplet formation modulation; AML12 mouse hepatocytes, oleate lipid droplets, BODIPY imaging; inhibition, % at 6.5 µM; 240,000 tested, 0.4% active;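 active = lipid droplet intensity inhibited by at least 50%, with more than 500 cells counted; inconclusive = wells with under 300 cells, treated as cytotoxic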
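Material – mouse AML12 hepatocyte cell line, fixed after treatment · Compound dosing – one dose, 6.5 µM compound · Times – compound with oleate, overnight · Measured by – Image-based BODIPY and DAPI two-channel analysis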
697 NFkB inh – lowers PMA/ionomycin-induced NF-kB signal in 697 B cells. AID 435022. inhibition, % at 4 µM. 697 B-cell NF-kB luciferase reporter, 16 h. 330,000 tested, 0.33% active; in the data active = inhibition above about 35%
APP transl inh – APP translation inhibition; inhibition, % at 2 µM; AID 1285; 190,000 tested, 0.82% active; SH-SY5Y APP 5'UTR-luciferase reporter, luminescence;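 active = inhibition above a set limit, derived from the sample mean plus 3 SD, cut at about 45% in these data; inconclusive = one replicate passes the limit while the other fails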
TAG inh – reduces triacylglycerol accumulation in H9c2 cells; Nile Red lipid (TAG) fluorescence; cells loaded with 200 µM oleic acid; inhibition, % at 12.5 µM; 230,000 tested, 0.66% active; AID 651582;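 active = pattern-corrected inhibition of lipid staining of at least 50% with the nuclear-stain viability signal not falling by more than 50%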
Jurkat NFkB inh – lowers PMA/ionomycin-induced NF-kB signal in Jurkat cells | PMA/ionomycin-induced NF-kB luciferase reporter, luminescence | inhibition, % at 4 µM | 330,000 tested, 0.53% active; in the data active = inhibition above about 50%
aSyn 5UTR inh – MLPCN primary screen, SNCA 5' untranslated region | 300,000 tested, 0.82% active | inhibition, % (tested at 7.5 µM) | AID 1813 | alpha-synuclein 5'UTR reporter, inhibitor activity; in the data active = inhibition above about 60%; inconclusive = no clear call, values can overlap the other calls;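 also: H4 neuroglioblastoma cells stably carrying SNCA 5'UTR luciferase fusion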
Jurkat NFkB conf – inhibitors of the PMA/ionomycin-induced NF-kB reporter in Jurkat cells, retest; 2,700 tested, 27% active; inhibition, % at 4 µM; Jurkat NF-kB luciferase, 16 h; shares compounds with Jurkat NFkB inh;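 active = inhibition reaching about 45% at 4 µM in either replicate, limit read from the data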
Large screens that a line does not name were inactive (follow-up assays come after a bar, where shown). Rows were chosen to be rich in hits. Some 1.9% of all compounds tested hit in one or more screens of this group.

CCN(CC(=O)NCc1ccc(F)cc1)C(=O)/C=C/c1ccc(OC)c(S(=O)(=O)NC(C)C)c1	Jurkat NFkB inh 51, aSyn 5UTR inh 63 (no result: APP transl inh, TAG inh) | Jurkat NFkB conf inactive
CCN(C(=O)COC(=O)CCc1c[nH]c2ccccc12)c1c(N)n(Cc2ccccc2)c(=O)[nH]c1=O	none (no result: Lipid droplet, APP transl inh)
CCCCOC(=O)C1C2CCC(O2)C1C(=O)OCC (stereo unspecified)	none (no result: Lipid droplet, 697 NFkB inh, APP transl inh, Jurkat NFkB inh, aSyn 5UTR inh)
Cc1ccc(S(=O)(=O)NC2=NCN(C(C)C)CN2)cc1	none (no result: APP transl inh, TAG inh)
COC(=O)c1ccccc1NC1=C/C(=N\S(=O)(=O)c2ccc(C(=O)O)cc2)c2ccccc2C1=O	none (no result: APP transl inh, TAG inh)
O=C(CN(c1ccc(Cl)cc1)S(=O)(=O)c1ccc(Cl)c([N+](=O)[O-])c1)NCCc1ccc(F)cc1	none (no result: TAG inh)
CCCCNC(=O)C(=O)NCC1CCCN1S(=O)(=O)c1cccs1 (stereo unspecified)	none (no result: Lipid droplet, APP transl inh)
CCCCC(=O)NC(c1ccc(C(C)C)cc1)c1ccc2cccnc2c1O (stereo unspecified)	Jurkat NFkB inh 61, aSyn 5UTR inh 112 (no result: Lipid droplet, APP transl inh, TAG inh) | Jurkat NFkB conf 82
CCOc1ccc(C2CC(=O)NC3=C2C(=O)CCC3)cc1 (stereo unspecified)	none (no result: Lipid droplet, TAG inh)
COC(=O)[C@]1(C)N[C@H](CN(C)C(=O)c2ccc(F)cc2)[C@@H]2C(=O)N(Cc3ccccc3)C(=O)[C@@H]21	none (no result: Lipid droplet, APP transl inh, aSyn 5UTR inh)
CCOCCOC(=O)C1=C(C)NC2=C(C(=O)CC(c3cccs3)C2)C1c1ccsc1 (stereo unspecified)	none (no result: Lipid droplet, TAG inh)
CCOC(=O)/C=C/[C@H]1CCc2cccc(C)c2O1	none (no result: Lipid droplet, APP transl inh, aSyn 5UTR inh)
COc1cccc(-c2noc(-c3ccc4c(c3)OCO4)n2)c1	none | Jurkat NFkB conf inactive
O=S(=O)(c1ccc(Cl)cc1)c1snnc1-c1ccccc1	APP transl inh 96, Jurkat NFkB inh 53, aSyn 5UTR inh 116 | Jurkat NFkB conf inactive
O=C(CSCc1ccccc1Cl)Nc1ccc2c(c1)OCCO2	none (no result: Lipid droplet, TAG inh) | Jurkat NFkB conf inactive
O=C(N/N=C/c1ccc(O)cc1)c1[nH]c2ccc(Br)cc2c1-c1ccccc1	Lipid droplet inconclusive, APP transl inh 94, Jurkat NFkB inh 60 | Jurkat NFkB conf inactive
C=CCC[C@H](Cc1ccc(F)cc1)C(=O)OC[C@H](Cc1c[nH]c2ccccc12)NC(=O)[C@H](CC=C)CC(=O)N(CCO)Cc1ccccc1	none (no result: Lipid droplet, APP transl inh, aSyn 5UTR inh)
COc1ccccc1CNC(=O)C(NC(=O)c1ccc(C)cc1)C(C)C (stereo unspecified)	none
COCCN(C(=O)COC(=O)CCC1CCCCC1)c1c(N)n(Cc2ccccc2)c(=O)[nH]c1=O	none (no result: Lipid droplet, 697 NFkB inh, APP transl inh, Jurkat NFkB inh, aSyn 5UTR inh)
Cc1cc(-n2c(C)cc(C(=O)CSc3ncnc4ccccc34)c2C)no1	Jurkat NFkB inh 56 (no result: Lipid droplet) | Jurkat NFkB conf inactive
CCOc1ccc(C2=Nn3c(nnc3-c3ccco3)SC2)cc1	none (no result: Lipid droplet)
O=C(Nc1nc2ccccc2[nH]1)c1cc(F)cc(F)c1	none (no result: APP transl inh, TAG inh)
COc1cccc(-c2cnc3c(NC(C)=O)cc(-c4cccc(C(=O)NCCN(C)C)c4)cn23)c1	none (no result: Lipid droplet, 697 NFkB inh, APP transl inh, Jurkat NFkB inh, aSyn 5UTR inh)
COC(=O)c1ccccc1NC1=C/C(=N\S(=O)(=O)c2cccs2)c2ccccc2C1=O	Jurkat NFkB inh 52 | Jurkat NFkB conf 66
CCCC(=O)NC(c1ccc(OC)cc1)c1ccc2cccnc2c1O (stereo unspecified)	APP transl inh 82, Jurkat NFkB inh 62, aSyn 5UTR inh 129 | Jurkat NFkB conf 60
COCCn1c(C)cc(C2=NNC(=Nc3ccccc3F)SC2)c1C	APP transl inh 52, Jurkat NFkB inh 69, aSyn 5UTR inh 91 (no result: Lipid droplet) | Jurkat NFkB conf 88
CCOC(=O)N1CCN(S(=O)(=O)c2ccc3c4c(cccc24)C(=O)N3)CC1	none (no result: APP transl inh)
CC1(C)Cc2nc3sc4c(=O)n(CC(=O)NCc5ccco5)cnc4c3cc2CO1	Jurkat NFkB inh 50 (no result: Lipid droplet, TAG inh) | Jurkat NFkB conf inactive
CC(=O)NC(c1ccc(C(C)C)cc1)c1ccc2cccnc2c1O (stereo unspecified)	Jurkat NFkB inh 51, aSyn 5UTR inh 67 (no result: APP transl inh, TAG inh) | Jurkat NFkB conf 74
COc1ccccc1OCC(=O)NN=C(Cc1ccccc1)Cc1ccccc1	none (no result: TAG inh)
C[C@@H]1CN([C@@H](C)CO)C(=O)CCCn2nncc2CO[C@@H]1CN(C)S(=O)(=O)c1ccc(Oc2ccccc2)cc1	none (no result: Lipid droplet, 697 NFkB inh, APP transl inh, Jurkat NFkB inh, aSyn 5UTR inh)
CN1CCSc2ccc(C(=O)Nc3cccc(F)c3)cc21	none (no result: APP transl inh) | Jurkat NFkB conf inactive
COc1ccc(Cl)cc1NC(=O)CN(C)C(=O)c1cc(-c2ccncc2)nc2ccccc12	none (no result: Lipid droplet, APP transl inh)
C/C(=N\NC(=O)CCC(=O)O)c1c(-c2ccccc2)c2cc(Br)ccc2[nH]c1=O	none (no result: APP transl inh)
CCC1CCC2(CC1)NNC(=S)NN2	none (no result: TAG inh)
CC(C)NC(=O)N(C)C[C@@H]1OCc2cnnn2CCCC(=O)N([C@@H](C)CO)C[C@H]1C	none (no result: Lipid droplet, 697 NFkB inh, APP transl inh, Jurkat NFkB inh, aSyn 5UTR inh)

High-throughput results: PubChem BioAssay, several laboratories
